{"source": "ChEMBL document CHEMBL4373706", "about": "“Discovery of Inhibitors of Aurora/PLK Targets as Anticancer Agents” (J Med Chem, 2019)", "key": {"[1]": {"molecular_target": "T1, Mitogen-activated protein kinase 15 (Homo sapiens, UniProt Q8TD08)", "T1 sequence (Q8TD08 whole entry)": "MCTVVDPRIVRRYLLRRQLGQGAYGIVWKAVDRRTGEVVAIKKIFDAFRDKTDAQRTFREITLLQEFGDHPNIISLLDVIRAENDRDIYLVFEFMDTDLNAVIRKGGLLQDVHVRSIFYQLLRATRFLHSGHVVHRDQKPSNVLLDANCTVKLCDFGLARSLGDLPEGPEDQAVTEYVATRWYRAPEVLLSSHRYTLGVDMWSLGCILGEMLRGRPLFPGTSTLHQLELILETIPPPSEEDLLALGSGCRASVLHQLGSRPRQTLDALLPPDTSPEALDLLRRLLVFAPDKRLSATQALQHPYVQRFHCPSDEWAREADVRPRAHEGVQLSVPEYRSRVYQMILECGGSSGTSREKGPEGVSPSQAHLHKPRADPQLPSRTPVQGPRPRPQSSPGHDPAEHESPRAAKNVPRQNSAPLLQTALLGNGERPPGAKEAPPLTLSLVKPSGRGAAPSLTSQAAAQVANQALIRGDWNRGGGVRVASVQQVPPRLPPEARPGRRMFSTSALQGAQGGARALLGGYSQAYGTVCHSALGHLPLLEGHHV", "assay": "Binding affinity to wild-type human partial length ERK8 (M1 to P437 residues) expressed in bacterial expression system measured after 1 hr by kinomescan method", "conditions": "pooled result: one value given for 7 cell lines, strains, targets or settings"}, "[2]": {"assay": "AUC (0 to infinity) in Sprague-Dawley rat at 50 mg/kg, po administered via gastric gavage by LC-MS/MS analysis", "assay_type": "ADME, organism-based", "design": "dose 50 mg/kg, time infinity, route oral", "conditions": "in vivo"}, "HCT-116 [3]": {"test_system": "HCT-116", "assay": "Antitumor activity against human HCT116 cells xenografted in BALB/c mouse assessed as survival rate at 10 mg/kg, iv administered every 3 days for 60 days relative to control", "assay_type": "functional", "conditions": "HCT-116, iv"}, "[4]": {"assay": "Oral bioavailability in Sprague-Dawley rat at 50 mg/kg administered via gastric gavage by LC-MS/MS analysis", "assay_type": "ADME, organism-based", "conditions": "in vivo"}, "[5]": {"assay": "Half life in Sprague-Dawley rat at 50 mg/kg, po administered via gastric gavage by LC-MS/MS analysis", "assay_type": "ADME, organism-based", "conditions": "in vivo"}, "MCF7": {"test_system": "MCF7", "assay": "Antiproliferative activity against human MCF7 cells measured after 48 hrs by MTT assay", "assay_type": "functional, cell-based", "conditions": "MCF7, 48 h", "in_short": "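Cells were exposed to a range of compound concentrations for 48 h. MTT reagent was then added and absorbance read at 490 nm. Viability was normalized to vehicle control set as 100%, from n = 3 independent experiments, and IC50 was taken from the dose–response curves.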"}, "HCT-116 [6]": {"test_system": "HCT-116", "assay": "Cell cycle arrest in human HCT116 cells assessed as accumulation at G2/M phase at 1 uM measured after 24 to 48 hrs by propidium iodide staining-based flow cytometry (reference value: 3.37%)", "assay_type": "functional"}, "Homo sapiens": {"organism": "Homo sapiens", "assay": "Inhibition of AURKA/PLK1 in human HCT116 cells assessed as increase in histone H3 Ser10 phosphorylation measured after 24 to 48 hrs by Western blot analysis", "assay_type": "cell-based"}}, "note": "Activity calls are given as the source filed them. The rule behind the calls is not given here."}
{"smiles": "O=C(Nc1ccc2cc(C(=O)Nc3nccs3)ccc2c1)c1ccc(Cl)c(Cl)c1", "values": [{"measurement": "Kd", "setting": "[1]", "result": 5.32, "unit": "µM"}, {"measurement": "AUC", "setting": "[2]", "result": 819.495, "unit": "µg·h/mL"}, {"measurement": "survival at 10 mg/kg", "setting": "HCT-116 [3]", "result": 80, "unit": "%"}, {"measurement": "F", "setting": "[4]", "result": 65, "unit": "%"}, {"measurement": "half-life", "setting": "[5]", "result": 11.8, "unit": "h"}, {"measurement": "IC50", "setting": "MCF7", "result": 2.3, "unit": "µM"}, {"measurement": "Activity", "setting": "HCT-116 [6]", "result": 7.51, "unit": "%"}, {"measurement": "inhibition", "setting": "Homo sapiens", "result": "Active"}]}
